Apaf1 inhib = human Apaf-1 inhibition. reconstituted apoptosome caspase-3 activity, DEVD-Rh110 fluorescence. hit rate 0.71% among 330,000. inhibition, % at 20 µM. O14727; active = inhibition of at least 40% at 20 µM;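 also: plate controls were DMSO wells for no effect and DEVD-CHO caspase inhibitor wells for full effect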
Target sequence (O14727 whole entry, looked up): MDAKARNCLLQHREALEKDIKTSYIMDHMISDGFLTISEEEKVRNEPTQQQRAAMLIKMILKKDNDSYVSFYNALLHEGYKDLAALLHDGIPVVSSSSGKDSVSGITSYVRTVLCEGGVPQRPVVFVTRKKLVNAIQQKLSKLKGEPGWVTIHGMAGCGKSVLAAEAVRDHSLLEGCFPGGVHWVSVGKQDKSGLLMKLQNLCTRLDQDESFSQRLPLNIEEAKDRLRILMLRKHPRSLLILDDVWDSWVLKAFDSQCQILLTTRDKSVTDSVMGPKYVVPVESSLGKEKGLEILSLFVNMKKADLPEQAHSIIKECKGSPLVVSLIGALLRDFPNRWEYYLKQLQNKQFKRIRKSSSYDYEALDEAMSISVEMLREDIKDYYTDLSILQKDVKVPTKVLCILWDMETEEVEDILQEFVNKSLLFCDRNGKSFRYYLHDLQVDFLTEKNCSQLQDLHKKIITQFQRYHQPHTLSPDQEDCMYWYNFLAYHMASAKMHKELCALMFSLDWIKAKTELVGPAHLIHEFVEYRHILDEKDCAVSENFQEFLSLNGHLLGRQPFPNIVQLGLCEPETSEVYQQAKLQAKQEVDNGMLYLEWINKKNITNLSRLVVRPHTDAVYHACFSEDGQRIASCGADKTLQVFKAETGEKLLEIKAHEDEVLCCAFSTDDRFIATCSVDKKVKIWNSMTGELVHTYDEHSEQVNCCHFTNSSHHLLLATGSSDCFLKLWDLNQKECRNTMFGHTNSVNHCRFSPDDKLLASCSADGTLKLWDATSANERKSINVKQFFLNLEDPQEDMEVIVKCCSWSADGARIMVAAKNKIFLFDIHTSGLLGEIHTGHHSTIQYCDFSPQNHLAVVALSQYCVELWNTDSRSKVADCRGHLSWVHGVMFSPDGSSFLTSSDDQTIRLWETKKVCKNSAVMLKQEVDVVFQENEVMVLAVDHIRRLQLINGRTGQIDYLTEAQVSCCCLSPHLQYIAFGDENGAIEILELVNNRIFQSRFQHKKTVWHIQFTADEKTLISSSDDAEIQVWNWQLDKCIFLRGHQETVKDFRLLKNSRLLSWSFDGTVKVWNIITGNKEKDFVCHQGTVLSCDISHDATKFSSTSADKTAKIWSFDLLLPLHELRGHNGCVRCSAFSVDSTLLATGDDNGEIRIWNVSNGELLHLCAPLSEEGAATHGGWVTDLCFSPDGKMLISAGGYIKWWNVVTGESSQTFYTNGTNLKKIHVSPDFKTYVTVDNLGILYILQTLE
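System: reconstituted apoptosome with Apaf-1, cytochrome c, caspase-9, procaspase-3, dATP; Signal: Rh110 fluorescence intensity; Schedule: 30 min compound preincubation, 50 min activation, room temperature; Reagent: cytochrome c trigger plus (Z-DEVD)2-Rh110 caspase-3 substrate.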
UBC13 inh = inhibitors of human UBC13 polyubiquitin chain formation; P61088; TR-FRET; inhibition, % at 20 µM; hit rate 0.47% among 330,000; in the data active = inhibition above about 45%, passing the limit was not always enough
DNA FID counter = displaces DNA intercalator in HCV helicase counter-screen; DNA fluorescent intercalator displacement, fluorescence; inhibition, % at 7.9 µM; hit rate 0.17% among 290,000; in the data active = inhibition above about 37%;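 also: 0% = vehicle and 100% = reference compound; higher means more ethidium bromide displaced from hairpin DNA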
Neddylation inh = cullin neddylation inhibition | calls only at 25 µM | P61081+Q13564 | TR-FRET cullin neddylation, biochemical | hit rate 0.58% among 360,000; in the data active = inhibition above about 36%
RAD52 anneal inh = RAD52 (human) annealing inhibition; recombinant RAD52 DNA annealing, FRET fluorescence; inhibition, % at 18.7 µM; hit rate 0.46% among 360,000;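 active = every replicate showing at least 50% inhibition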
RAD54 inh = inhibitors of human RAD54 branch migration; Q92698; RAD54 Holliday junction branch migration, FAM/BHQ fluorescence; inhibition, % at 10.4 µM; hit rate 0.14% among 360,000; AID 602329;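 active = mean normalized replicate activity at least 40 and at least half of replicates scoring 40 or more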;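 also: 0% = median of neutral control wells and 100% = median of positive control wells; inhibitors cause a drop in the FAM fluorescence signal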
* hit, by the source's call; ! = not confirmed by another sample. The list is not random: actives were taken first. Their share in the collection is about 1.6%.

Results for CC(C)c1ccc(S(=O)(=O)/N=C2/C=CC(=O)c3ccccc32)cc1 ?
Apaf1 inhib: 72*; UBC13 inh: -69; DNA FID counter: -6

How did C[C@]12C=CC(=O)C=C1CC[C@@H]1C2=CC[C@]2(C)[C@@H](C(=O)CN3CCN(c4cc(N5CCCC5)nc(N5CCCC5)n4)CC3)CC[C@@H]12 do in these assays?
Apaf1 inhib: 87*; UBC13 inh: -22; Neddylation inh: inactive; RAD52 anneal inh: -23; RAD54 inh: -12

Results for CO[C@H]1CN(C)C(=O)c2ccc(NC(=O)NC(C)C)cc2OC[C@H](C)N(CC2CC2)C[C@@H]1C ?
RAD52 anneal inh: 6; RAD54 inh: 5

What do the screens show for `COc1cc(-c2cc(C(=O)Nc3ccc(S(=O)(=O)Nc4ncccn4)cc3)c3ccccc3n2)cc(OC)c1OC`?
Apaf1 inhib: -2; UBC13 inh: 28; DNA FID counter: -3; Neddylation inh: inactive; RAD52 anneal inh: -9

How did Cc1cc(C)c(C)c(SCC(=O)Nc2oc(C)c3c(C)n[nH]c(=O)c23)c1C do in these assays?
Apaf1 inhib: 9; UBC13 inh: 3; Neddylation inh: inactive; RAD52 anneal inh: -23; RAD54 inh: -15

Results for CN(C)c1ccc(NC(=O)C2C3C=CC(C3)C2C(=O)O)cc1 (stereo not given) ?
Apaf1 inhib: 29; UBC13 inh: -24; DNA FID counter: 11; Neddylation inh: inactive; RAD52 anneal inh: 58*; RAD54 inh: 16

What do the screens show for `O=C(Nc1ccccc1)c1ccc2nc(-c3ccco3)c(-c3ccco3)nc2c1`?
Apaf1 inhib: 60*; UBC13 inh: -19; DNA FID counter: -1; Neddylation inh: inactive; RAD54 inh: -2

How did COc1ccccc1CN1[C@@H]2Cn3c(ccc(C4=CCCCC4)c3=O)[C@H]1[C@@H](C(=O)N(C)C)[C@@H]2CO do in these assays?
RAD52 anneal inh: -2; RAD54 inh: -3

Results for COc1ccc(S(=O)(=O)N(C)C[C@@H]2OCCCC[C@@H](C)Oc3ccc(NS(C)(=O)=O)cc3C(=O)N([C@@H](C)CO)C[C@H]2C)cc1 ?
RAD52 anneal inh: 1; RAD54 inh: 2

Results for COc1ccc(N=CC2=C(Nc3ccc(OC)cc3)c3c(C)nn(-c4ccccn4)c3CC2)cc1 ?
Apaf1 inhib: 93*; UBC13 inh: -44; DNA FID counter: -24

Results for CC(C)CC#Cc1cnc2c(c1)C(=O)N([C@H](C)CO)C[C@H](C)[C@@H](CN(C)Cc1cncnc1)O2 ?
RAD52 anneal inh: 1; RAD54 inh: -12

What do the screens show for `O=C(Nc1cc(F)ccc1F)N1[C@@H]2CNC[C@H]1C2c1ccc(-c2ccc(F)cc2)cc1` (stereo not given in full)?
RAD52 anneal inh: 58*!

Results for C=CCn1c(NS(=O)(=O)c2ccccc2)c(S(=O)(=O)c2ccc(C)cc2)c2nc3ccccc3nc21 ?
DNA FID counter: -23; Neddylation inh: inactive; RAD52 anneal inh: -13; RAD54 inh: -5

Results for CN(C)CCCN1C(=O)c2cccc3c([N+](=O)[O-])ccc(c23)C1=O ?
DNA FID counter: 41*; Neddylation inh: inactive

What do the screens show for `Cc1ccc(S(=O)(=O)N2[C@@H]3CNC[C@H]2C3c2ccc(/C=C/c3ccccc3)cc2)cc1` (stereo not given in full)?
RAD52 anneal inh: 53*!

How did O=C1NC(c2ccccc2)=C(c2ccc3ccccc3n2)C(c2ccc(F)cc2)N1 (stereo not given) do in these assays?
Apaf1 inhib: 20; UBC13 inh: 6; DNA FID counter: -29; Neddylation inh: inactive; RAD52 anneal inh: 5

Results for Cc1ccc(C(=O)C[n+]2cc(-c3ccc(C)cc3)n3c2CCCCC3)cc1 ?
Apaf1 inhib: 1; UBC13 inh: -1; DNA FID counter: 39*; Neddylation inh: inactive; RAD54 inh: 22

Results for COc1ccccc1NC(=O)N1CC[C@H]2[C@@H]1c1cc(-c3ccccc3)ccc1N(C)[C@H]2CO ?
RAD52 anneal inh: 58*; RAD54 inh: 17

Results for CCCC#Cc1ccc([C@H]2[C@@H](CO)N3C(=O)CN(C(=O)Nc4ccccc4)C[C@@H]23)cc1 ?
RAD52 anneal inh: -10

What do the screens show for `CCC(=O)Nc1ccc2c(c1)C(=O)N(C)[C@H]1CC[C@H](CC(=O)N3CCc4ccccc4C3)O[C@@H]1CO2`?
RAD52 anneal inh: -9; RAD54 inh: 5
